SENP8 block-1 – SENP8 (human) protease inhibition; hit rate 0.64% among 360,000; inhibition, % at 20 µM; recombinant SENP8, Nedd8 substrate fluorescence; AID 602440; in the data active = inhibition mostly above about 40%, no sharp cut-off; inactive = mostly below about 27%
SENP7 inh – inhibitors of human SENP7 protease | Q9BQF6 | recombinant SENP7, Z-RLRGG-aminoluciferin luminescence, 40 min | inhibition, % at 5 µM | hit rate 1.5% among 330,000;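 active = inhibition above about 50% at the single test dose, limit read from the data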;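 also: plate controls were DMSO with enzyme for no effect and no enzyme buffer wells for full effect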
Target sequence (Q9BQF6 706-1050 limits assumed): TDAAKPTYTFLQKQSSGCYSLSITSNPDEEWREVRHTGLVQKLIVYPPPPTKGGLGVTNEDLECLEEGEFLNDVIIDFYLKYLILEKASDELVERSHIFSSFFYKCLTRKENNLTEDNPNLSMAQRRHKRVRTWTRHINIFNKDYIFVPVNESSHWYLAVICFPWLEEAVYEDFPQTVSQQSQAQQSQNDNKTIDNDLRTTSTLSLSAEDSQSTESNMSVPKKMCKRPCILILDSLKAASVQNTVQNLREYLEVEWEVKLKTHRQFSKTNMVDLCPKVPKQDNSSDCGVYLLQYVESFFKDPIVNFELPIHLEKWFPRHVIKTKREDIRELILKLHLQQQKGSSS
SENP8 block-2 – SENP8 protease inhibition; Q96LD8; purified SENP8, Z-RLRGG-aminoluciferin cleavage, luminescence; inhibition, % at 10 µM; hit rate 1.2% among 330,000; in the data active = inhibition above about 50%
SENP6 block – blocks the human protease SENP6; Q9GZR1; Recombinant SENP6 catalytic domain, aminoluciferin luminescence; inhibition, % at 10 µM; hit rate 1.8% among 330,000; AID 2599;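 active = inhibition above about 50% at the single tested dose, limit read from the data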;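 also: plate controls were DMSO wells with enzyme for no effect and DMSO wells lacking enzyme for full effect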
HSP90 refold inh – inhibitors of HSP90 luciferase refolding in rabbit reticulocyte lysate; luciferase refolding luminescence, 3 h; inhibition, % at 5.6 µM; hit rate 0.91% among 290,000; AID 1789;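 active = inhibition above the screen-wide mean plus 3 SD, computed separately per campaign, cut at about 16% in these data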;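 also: 0% = DMSO wells and 100% = 60 µM geldanamycin wells; inhibitors lower the luminescence because luciferase stays unfolded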
SENP1 inh – inhibitors of human SENP1 SUMO protease catalytic domain | hit rate 0.21% among 360,000 | inhibition, % at 10 µM | Q9P0U3 | recombinant SENP1 catalytic domain, CyPet-SUMO1-YPet FRET cleavage;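 active = inhibition at least 30% at 10 µM, raw YFP signal under a set limit, fluorescence ratio 0.5 to 1.5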;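 also: 0% = enzyme with DMSO and 100% = no enzyme wells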
Target sequence (Q9P0U3 419-644 limits assumed): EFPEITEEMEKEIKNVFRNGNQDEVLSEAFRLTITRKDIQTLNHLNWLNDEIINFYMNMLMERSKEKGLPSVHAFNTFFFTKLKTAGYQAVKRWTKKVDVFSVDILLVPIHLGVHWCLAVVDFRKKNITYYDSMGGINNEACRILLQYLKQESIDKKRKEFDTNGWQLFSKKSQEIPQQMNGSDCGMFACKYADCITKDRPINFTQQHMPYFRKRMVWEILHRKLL
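Material – human SENP1 catalytic domain · Input – SENP1 enzyme, 20 pM final · Compound dosing – single concentration of 10 µM compound, 0.5% DMSO final · Timing – enzyme reaction for 50 min at room temperature, dark · Measured by – FRET fluorescence in CFP and YFP emission channels · Control set – no-enzyme wells low, DMSO-plus-enzyme wells high control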
SENP8 conf – human SENP8 inhibition, confirmed; shares compounds with SENP7 inh; Recombinant SENP8, Z-RLRGG-aminoluciferin luminescence, 60 min; inhibition, % at 12.5 µM; hit rate 40% among 6,200;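 active = mean inhibition across replicates above about 50%, limit read from the data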
SENP6 confirm – confirmation of human SENP6 protease inhibitors; shares compounds with SENP7 inh; recombinant SENP6, Z-RLRGG-aminoluciferin luminescence; inhibition, % at 12.5 µM; hit rate 58% among 6,200
SENP7 conf – human SENP7 inhibition, confirmed; AID 488917; hit rate 69% among 6,200; inhibition, % at 12.5 µM; shares compounds with SENP7 inh; recombinant SENP7, Z-RLRGG-aminoluciferin luminescence, 40 min
Casp3 select – selectivity test for SENP inhibitors: human caspase-3 inhibition; shares compounds with SENP7 inh; purified caspase-3, Z-DEVD-aminoluciferin luminescence, 60 min; inhibition, % at 12.5 µM; hit rate 60% among 6,200; AID 488918;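 active = mean inhibition above about 50%, limit read from the data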;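 also: plate controls were enzyme with DMSO for no effect and wells without caspase-3 for full effect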
SENP luc ctr – interferes with luciferase luminescence in SENP counter-screen; shares compounds with SENP7 inh; Pre-incubated SENP8/Z-RLRGG-aminoluciferin, luciferase luminescence interference; AID 488919; hit rate 39% among 6,200; inhibition, % at 12.5 µM;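 active = mean inhibition above about 50% when retested at one dose, limit read from the data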;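 also: plate controls were DMSO wells with completed reaction for no effect and substrate without enzyme for full effect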
* hit, by the source's call. Sampled rows, rich in hits. Any-hit rate of the full collection: about 2.9%.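 The calls were made as follows, unless noted: active = mean inhibition above about 50% in the one-dose retest (limit read from the data); inactive = the rest.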

COc1ccc(Cc2nnc(SCC(=O)c3ccccc3)o2)cc1 was read as SENP8 block-1 21, SENP7 inh -2, SENP8 block-2 -1, SENP6 block 10, HSP90 refold inh 3 and SENP1 inh 1.
`Cc1ccc(NC2=CC(=O)C(=O)c3ccccc32)c(C)c1` gave SENP8 block-1 -415, SENP7 inh 32, SENP8 block-2 49, SENP6 block 51*, SENP1 inh -1, SENP8 conf -4, SENP6 confirm 42, SENP7 conf -3, Casp3 select 4 and SENP luc ctr 2.
`O=C(COC(=O)c1ccc([N+](=O)[O-])s1)Nc1ccc(F)cc1` gave SENP8 block-1 34, SENP7 inh 40, SENP8 block-2 69*, SENP6 block 66*, SENP1 inh 2, SENP8 conf 68*, SENP6 confirm 88*, SENP7 conf 48, Casp3 select 13 and SENP luc ctr -5.
`CC1OC(Nc2ccc(N=Nc3ccccc3)cc2)C(O)C(O)C1O` (stereo not given) gave SENP8 block-1 15, SENP7 inh 3, SENP8 block-2 -8, SENP6 block -21, HSP90 refold inh -2 and SENP1 inh 1.
For CCOC(=O)c1c(C)[nH]c(C=C2C(=O)CCCC2=O)c1O the results were SENP8 block-1 10, SENP7 inh 4, SENP8 block-2 13, SENP6 block 4, HSP90 refold inh -4 and SENP1 inh -50.
`Cc1nnc(SCCC(=O)Nc2nc(-c3ccccc3)ns2)s1` gave SENP8 block-1 -4, SENP7 inh -5, SENP8 block-2 17, SENP6 block 58*, HSP90 refold inh 2, SENP1 inh -11, SENP8 conf 54*, SENP6 confirm 50*, SENP7 conf 78*, Casp3 select 26 and SENP luc ctr 30.
COc1ccc2nc(N3C(=O)CNC3=S)sc2c1 was read as SENP8 block-1 -13, SENP7 inh 43, SENP8 block-2 29, SENP6 block 43, HSP90 refold inh 4 and SENP1 inh -2.
Screening O=C(Nc1sc2c(c1C(=O)O)CCCCC2)c1ccccc1F returned SENP8 block-1 -87, SENP7 inh 86*, SENP8 block-2 94*, SENP6 block 96*, HSP90 refold inh 3, SENP1 inh 1, SENP8 conf 97*, SENP6 confirm 98*, SENP7 conf 102*, Casp3 select 95* and SENP luc ctr 80*.
`Cc1csc(NC(=O)Nc2cccc(Cl)c2)n1` gave SENP8 block-1 17, SENP7 inh 6, SENP8 block-2 -13, SENP6 block 8, HSP90 refold inh 0 and SENP1 inh -2.
`CC(C)c1ccc(S(=O)(=O)/N=C2/C=CC(=O)c3ccccc32)cc1` gave SENP7 inh 13, SENP8 block-2 6, SENP6 block 27 and HSP90 refold inh 2.
`Cc1ccc(NC2=C(N3CCCCC3)C(=O)c3ccccc3C2=O)cc1` gave SENP8 block-1 82*, SENP7 inh -21, SENP8 block-2 52*, SENP6 block 66*, HSP90 refold inh 5, SENP1 inh -108, SENP8 conf 8, SENP6 confirm 90*, SENP7 conf 74*, Casp3 select 95* and SENP luc ctr 10.
`COc1ccccc1-c1noc(-c2cccs2)n1` gave SENP8 block-1 16, SENP7 inh 68*, SENP8 block-2 59*, SENP6 block 76*, HSP90 refold inh -3, SENP1 inh 2, SENP8 conf 78*, SENP6 confirm 78*, SENP7 conf 92*, Casp3 select 78* and SENP luc ctr 80*.
`FC(F)(F)c1ccc(Cl)c(Nc2nnc(-c3ccncc3)s2)c1` gave SENP8 block-1 -338 and SENP1 inh 2.
Cc1ccc(C(=O)COC(=O)C2CC3CCCC(C2)C3=O)cc1[N+](=O)[O-] (stereo not given) was read as SENP8 block-1 18, SENP7 inh 9, SENP8 block-2 1, SENP6 block -13 and SENP1 inh 3.
N#CC1=C2C=Cc3ccccc3N2CCCC1=O was read as SENP8 block-1 -18, SENP7 inh 49, SENP8 block-2 14, SENP6 block 52*, HSP90 refold inh -1, SENP1 inh -68, SENP8 conf 36, SENP6 confirm 36, SENP7 conf 76*, Casp3 select 68* and SENP luc ctr 9.
Screening Cc1cccc(C)c1NC(=O)CNC(=O)c1ccc2ccccc2n1 returned SENP8 block-1 5, SENP7 inh -3, SENP8 block-2 6, SENP6 block -10 and SENP1 inh -3.
Screening O=C(Nc1ccc(Oc2ccccc2)cc1)C1CC1 returned SENP8 block-1 8, SENP7 inh 0, SENP8 block-2 2, SENP6 block 0, HSP90 refold inh -4 and SENP1 inh 2.
For Cc1occc1C(=O)Nc1cccc(C(=O)NCc2ccccc2)c1 the results were SENP8 block-1 4, SENP7 inh -8, SENP8 block-2 -6, SENP6 block -29, HSP90 refold inh -5 and SENP1 inh 2.
O=C(O)c1cccc(C(=O)Cc2ccccc2)c1 was read as SENP8 block-1 29, SENP7 inh 43, SENP8 block-2 56*, SENP6 block 75*, HSP90 refold inh 2, SENP1 inh 0, SENP8 conf 63*, SENP6 confirm 60*, SENP7 conf 88*, Casp3 select 92* and SENP luc ctr 74*.
O=C1CCC([N+](=O)[O-])C(c2ccc(Cl)cc2Cl)N1 (stereo not given) was read as SENP8 block-1 21, SENP7 inh 4, SENP8 block-2 3, SENP6 block -5, HSP90 refold inh 3 and SENP1 inh 2.
